The source of these data is ChEMBL document CHEMBL1121886, “Synthesis and antineoplastic activity of mitosene analogues of the mitomycins” (J Med Chem, 1981).

The subject of data set [1] is P388. Description: Optimal dose effective against P388 murine leukemia in mice. The format is functional, Mus musculus. In short, it runs like this:
(§1)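 P388 ascites cells (10⁶) were implanted in CDF₁ female mice. Six mice per dose were dosed on day 1 only; 10 controls received saline, and mitomycin C reference groups had six mice per dose. %T/C = MST treated/control × 100. The optimal dose gave the maximum %T/C. MED is the dose giving %T/C 125. TR = optimal dose/MED.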

Data set [2] concerns P388. Description: (Percentage) Maximum effect on life span of control group of mice for mytomycin C at its optimal dose. It counts as functional, Mus musculus. In short, it runs like this:
(§2)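 CDF₁ female mice were implanted with 10⁶ P388 ascites cells and dosed on day 1 only, six mice per dose. There were 10 saline-injected controls, plus a six-mouse mitomycin C group per dose in each experiment. % T/C = median survival treated/control × 100 at optimal dose; MED is the dose giving % T/C 125; TR = optimal dose/MED.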

For data set [3], the system named is P388. Description: (Percentage) Maximum effect on life span of mice against P388 murine leukemia when compared with control. The format is functional, Mus musculus. In short, it runs like this:
as §2

Data set [4] deals with L1210. Description: Average change in weight between treated and control groups at 24 mg/kg in mice infected with L1210 leukemia cells. The format is functional, Mus musculus. The method in brief:
(§3)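 BDF₁ female mice received 10⁶ L1210 ascites cells, then a single injection on day 1 in distilled water containing Tween 80, six mice per dose. The control group had 36 mice. Median survival time is in days; % T/C = MST treated/MST control × 100, with 125 taken as significant. Weight change is the average weight difference between treated and control groups.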

Data set [5] relates to L1210. Kind of data set: (§4) Average change in weight between treated and control groups at 3 mg/kg in mice infected with L1210 leukemia cells. The format is functional, Mus musculus. In short, it runs like this: as §3
For data set [6], the system named is L1210. Description: Median survival time against L1210 murine leukemia at 12 mg/kg in mice when compared with control. It counts as functional, Mus musculus. The method in brief:
as §3

In data set [7] the test system is L1210. Description: Median survival time against L1210 murine leukemia at 24 mg/kg in mice when compared with control. It counts as functional, Mus musculus. In short, it runs like this:
as §3

Data set [8] has as its system L1210. Description: Median survival time against L1210 murine leukemia at 3 mg/kg in mice when compared with control. The format is functional, Mus musculus. In short, it runs like this:
as §3

Data set [9] concerns L1210. Description: Median survival time against L1210 murine leukemia at 6 mg/kg in mice when compared with control. The format is functional, Mus musculus. In short, it runs like this:
as §3

For data set [10], the system named is L1210. Description: Average change in weight between treated and control groups at 6 mg/kg in mice infected with L1210 leukemia cells. It counts as functional, Mus musculus. In short, it runs like this:
(§5)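 L1210 ascites cells (10⁶) were implanted into BDF₁ female mice. Six mice per dose received a single injection on day 1 in distilled water containing Tween 80; the control group had 36 mice. Survivors were counted on days 5 and 30. %T/C = MST (days) treated/control × 100, with 125 as significant. Weight change is the average weight difference between treated and control groups.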

Data set [11] relates to L1210. Description: Average change in weight between treated and control groups at 1.5 mg/kg in mice infected with L1210 leukemia cells. It counts as functional, Mus musculus. In short, it runs like this: as §5
Data set [12] has as its system L1210. Kind of data set: (§6) Average change in weight between treated and control groups at 12 mg/kg in mice infected with L1210 leukemia cells. The format is functional, Mus musculus. The method in brief:
as §3

Data set [13] relates to P388. Kind of data set: Minimum effective dose (MED) against P388 murine leukemia in mice. It counts as functional. The conditions noted are these: Mus musculus, read-out: MED. In short, it runs like this:
as §1

Data set [14] can be described thus: (§7) Therapeutic ratio of optimal dose to minimum effective dose(MED). It counts as ADME. The conditions noted are these: mouse. The method in brief:
as §1

Data set [15] has as its system L1210. Description: Median survival time against L1210 murine leukemia at 1.5 mg/kg in mice when compared with control. It counts as functional, Mus musculus. The method in brief: as §3
Data set [16] in a line: as §6. The format is functional, Mus musculus. The method in brief: as §5
Data set [17] deals with L1210. The data set is described as §4. The format is functional, Mus musculus. In short, it runs like this: as §5
This is another data set of the same source.

Data set [18] relates to L1210. Description: Median survival time against L1210 murine leukemia at 24 mg/kg in mice when compared with control; Toxic. The format is functional, organism-based. Also noted: dose 24 mg/kg. The conditions noted are these: Mus musculus. In short, it runs like this:
as §5

A short description of data set [19]: as §7. The conditions noted are these: mouse, p388. It counts as ADME. In short, it runs like this:
as §2

In the data set on P388 [1], `COC1=C(C)C(=O)c2c(c(COC(N)=O)c3n2CCC3OC(=O)CCl)C1=O` (centres undefined) registered a Dose of 6.4 mg/kg. The T/C – broadly, the ratio of treated to control – came out at 224% in the data set with P388 [2] and 111% in the data set with P388 [3].

Consider `CC1=C(N2CC2)C(=O)c2c(COC(N)=O)c3n(c2C1=O)CCC3OC(N)=O` (centres undefined), for which the Average weight change was -3.2 g in the data set on L1210 [4]; -1.1 g in the data set with L1210 [5]; -1.6 g in the data set on L1210 [10]; -0.6 g in the data set on L1210 [11]; -2.4 g in the data set on L1210 [12]. For the same compound, the T/C was 134% with L1210 [6]; 138% in the data set with L1210 [7]; 112% with L1210 [8]; 114% in the data set with L1210 [9]; 183% in the data set on P388 [2]; 144% in the data set on P388 [3]. Further, the T/C with L1210 [15] is recorded as 108%. For the same compound, the Dose in the data set with P388 [1] worked out at 51.2 mg/kg. The minimal effective dose with P388 [13] worked out at 0.8 mg/kg. Further, the selectivity ratio in [14] is 64.

Take `CO[C@@]12[C@H](COC(N)=O)C3=C(C(=O)C(C)=C(N)C3=O)N1C[C@@H]1N[C@@H]12` [MITOMYCIN]: the Average weight change is -5.5 g in data set [16], -2.4 g with L1210 [5], -3.6 g in the data set with L1210 [10] and -1.2 g with L1210 [11]. For the same compound, the T/C in the data set with L1210 [6] amounted to 110%; in the data set with L1210 [8], 122%; in the data set on L1210 [9], 124%; with L1210 [15] it was 108%.

In the data set on P388 [1], `COC1=C(C)C(=O)c2c(c(COC(N)=O)c3n2CCC3O)C1=O` (centres undefined) yielded a Dose of 6.4 mg/kg. In addition, the T/C in the data set with P388 [2] was 181%; in the data set on P388 [3], 113%.

Take `COC1=C(C)C(=O)c2c(c(COC(N)=O)c3n2CCC3OC(=O)C(C)(C)C)C1=O` (centres undefined): the Dose with P388 [1] was 51.2 mg/kg. Further, the T/C was 183% in the data set on P388 [2] and 117% in the data set on P388 [3].

Take `COC1=C(C)C(=O)c2c(c(COC(N)=O)c3n2CCC3OC(N)=O)C1=O` (centres undefined): the Average weight change with L1210 [4] is listed as -5.1 g; with L1210 [17], -3.2 g; in the data set with L1210 [10], -1.7 g; in the data set on L1210 [11] it was -1.4 g; in the data set on L1210 [12], -3.4 g. The T/C in the data set on L1210 [6] is 122%; with L1210 [18] it was “Toxic”; in the data set on L1210 [8] it was 118%; in the data set with L1210 [9], 116%; with P388 [2], 238%; in the data set with P388 [3] it was 163%. Also, the T/C with L1210 [15] stood at 114%. Further, the Dose in the data set with P388 [1] turned out to be 6.4 mg/kg. The minimal effective dose in the data set with P388 [13] was determined as 0.4 mg/kg. In addition, the selectivity ratio in data set [14] stood at 16.

In turn, `COC1=C(C)C(=O)c2c(c(COC(N)=O)c3n2CCC3OC(C)=O)C1=O` (centres undefined) yielded a Dose in the data set on P388 [1] of 6.4 mg/kg. Also, the T/C was 229% in the data set with P388 [2] and 165% in the data set with P388 [3]. For the same compound, in the data set with P388 [13], the minimal effective dose was determined as 0.8 mg/kg. The selectivity ratio in [14] came out at 8.

On to `COC(=O)OC1CCn2c3c(c(COC(N)=O)c21)C(=O)C(OC)=C(C)C3=O` (centres undefined), for which, in the data set on P388 [1], the Dose turned out to be 3.2 mg/kg. Moreover, the T/C in the data set on P388 [2] is recorded as 244%; in the data set with P388 [3] it was 150%. The minimal effective dose in the data set on P388 [13] stood at 1.6 mg/kg. Further, the selectivity ratio in data set [14] turned out to be 2.

Take `CC(=O)OC1CCn2c3c(c(COC(N)=O)c21)C(=O)C(N1CC1)=C(C)C3=O` (centres undefined): the Dose in the data set on P388 [1] came out at 6.4 mg/kg. For the same compound, the T/C with P388 [2] was 224%; in the data set with P388 [3] it was 122%.

In the case of `COC1=C(C)C(=O)c2c(c(COC(N)=O)c3n2CC/C3=N\O)C1=O`, the Dose in the data set on P388 [1] came out at 6.4 mg/kg. For the same compound, the T/C with P388 [2] is reported as 181%; in the data set on P388 [3], 150%. Besides, the minimal effective dose in the data set on P388 [13] worked out at 1.6 mg/kg. In addition, the selectivity ratio in [14] came out at 4.

On to `COC1=C(C)C(=O)c2c(c(COC(N)=O)c3n2CCC3)C1=O`, for which the Dose in the data set with P388 [1] was 51.2 mg/kg. For the same compound, the values for the T/C in the data set on P388 [2] and in the data set on P388 [3] were 183% and 128%, respectively. Besides, the selectivity ratio in data set [19] amounted to 1. In addition, the minimal effective dose in the data set with P388 [13] came out at 51.2 mg/kg.

Compound `CNC(=O)OC1CCn2c3c(c(COC(N)=O)c21)C(=O)C(OC)=C(C)C3=O` (centres undefined) came in with a Dose with P388 [1] of 6.4 mg/kg. In addition, the T/C is 228% with P388 [2] and 167% in the data set with P388 [3]. In addition, the minimal effective dose with P388 [13] was 1.6 mg/kg.

`CNC(=O)OC1CCn2c3c(c(CCl)c21)C(=O)C(OC)=C(C)C3=O` (centres undefined): the Dose in the data set on P388 [1] came to 12.8 mg/kg. Also, the values for the T/C in the data set with P388 [2] and with P388 [3] were 222% and 139%, respectively. For the same compound, the minimal effective dose in the data set on P388 [13] was 12.8 mg/kg. For the same compound, the selectivity ratio in [14] amounted to 1.

`COC1=C(C)C(=O)c2c(c(COC(N)=O)c3n2CCC3OC(=O)c2cccnc2)C1=O` (centres undefined) displayed a Dose with P388 [1] of 6.4 mg/kg. For the same compound, the T/C in the data set on P388 [2] is recorded as 211%; with P388 [3] it was 128%. The minimal effective dose with P388 [13] turned out to be 6.4 mg/kg. In [14], the selectivity ratio was 1.

As to `COc1c(C)c(O)c2c(c1O)c(COC(N)=O)c1n2C[C@@H]2[C@H]1N2C` (some centres undefined), the Dose with P388 [1] worked out at 12.8 mg/kg. Moreover, the T/C is on record as 181% in the data set with P388 [2] and 213% in the data set on P388 [3]. The minimal effective dose with P388 [13] is 0.8 mg/kg. Also, in [14], the selectivity ratio came out at 16.
